Some results are limits rather than exact numbers.

Data set [1] deals with T1, Adenosine deaminase (Bos taurus, UniProt P56658).
T1 sequence (P56658 whole entry): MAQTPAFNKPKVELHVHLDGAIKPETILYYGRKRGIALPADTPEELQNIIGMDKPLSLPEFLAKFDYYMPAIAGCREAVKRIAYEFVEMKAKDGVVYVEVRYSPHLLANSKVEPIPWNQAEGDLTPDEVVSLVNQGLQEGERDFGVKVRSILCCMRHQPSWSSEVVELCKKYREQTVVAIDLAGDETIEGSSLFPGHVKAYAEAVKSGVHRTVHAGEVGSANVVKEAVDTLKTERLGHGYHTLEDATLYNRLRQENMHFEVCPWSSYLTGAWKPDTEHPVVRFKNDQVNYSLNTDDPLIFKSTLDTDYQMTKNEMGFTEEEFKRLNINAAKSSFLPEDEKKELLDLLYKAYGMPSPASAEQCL
Put plainly: Inhibition of bovine adenosine deaminase pre-incubated for 5 mins before adenosine addition. The settings on record: read-out: Ki.

A short description of data set [2]: Drug metabolism in mouse liver microsomes assessed as metabolic turnover rate per 0.125 mg/ml protein pre-incubated at 37 degC for 5 mins before NADPH addition and measured after 30 mins by LC/MS/MS method. In kind it is ADME, microsome. The settings on record: 0.5 h. On the technique in general: Liver microsomes are a subcellular fraction often used to study metabolism.

A short description of data set [3]: Half life in mouse liver microsomes pre-incubated at 37 degC for 5 mins before NADPH addition and measured after 30 mins by LC/MS/MS method. In kind it is ADME, microsome.
Data set [4] can be described thus: Drug metabolism in rat liver microsomes assessed as metabolic turnover rate per 0.125 mg/ml protein pre-incubated at 37 degC for 5 mins before NADPH addition and measured after 30 mins by LC/MS/MS method. In kind it is ADME, microsome. The settings on record: 0.5 h.
The nature of data set [5]: Drug metabolism in human liver microsomes assessed as metabolic turnover rate per 0.125 mg/ml protein pre-incubated at 37 degC for 5 mins before NADPH addition and measured after 30 mins by LC/MS/MS method. In kind it is ADME, microsome. The settings on record: 0.5 h.
Data set [6] can be described thus: Half life in rat liver microsomes pre-incubated at 37 degC for 5 mins before NADPH addition and measured after 30 mins by LC/MS/MS method. In kind it is ADME, microsome.
The nature of data set [7]: Half life in human liver microsomes pre-incubated at 37 degC for 5 mins before NADPH addition and measured after 30 mins by LC/MS/MS method. The format is ADME, microsome.
A short description of data set [8]: Drug metabolism in mouse liver microsomes assessed as drug recovery pre-incubated at 37 degC for 5 mins before NADPH addition and measured after 30 mins by LC/MS/MS method. In kind it is ADME, microsome. The settings on record: read-out: Drug recovery.
Data set [9] can be described thus: Drug metabolism in rat liver microsomes assessed as drug recovery pre-incubated at 37 degC for 5 mins before NADPH addition and measured after 30 mins by LC/MS/MS method. In kind it is ADME, microsome. The settings on record: read-out: Drug recovery.
A short description of data set [10]: Drug metabolism in human liver microsomes assessed as drug recovery pre-incubated at 37 degC for 5 mins before NADPH addition and measured after 30 mins by LC/MS/MS method. In kind it is ADME, microsome. The settings on record: read-out: Drug recovery.
The nature of data set [11]: Drug metabolism in mouse liver microsomes assessed as drug recovery pre-incubated at 37 degC for 5 mins measured after 30 mins in absence of NADPH by LC/MS/MS method. In kind it is ADME, microsome. The settings on record: read-out: Drug recovery.
Data set [12] can be described thus: Drug metabolism in rat liver microsomes assessed as drug recovery pre-incubated at 37 degC for 5 mins measured after 30 mins in absence of NADPH by LC/MS/MS method. The format is ADME, microsome. The settings on record: read-out: Drug recovery.
Data set [13] is described as follows: Drug metabolism in human liver microsomes assessed as drug recovery pre-incubated at 37 degC for 5 mins measured after 30 mins in absence of NADPH by LC/MS/MS method. In kind it is ADME, microsome. The settings on record: read-out: Drug recovery.
The nature of data set [14]: AUC (0 to t) in Wistar rat at 3 mg/kg, iv after 0.25 to 24 hrs by LC/MS/MS method. The format is ADME, organism-based. Details: time upper 24 hr, dose 3 mg/kg, time lower 0.25 hr, route intravenous. The settings on record: in vivo. The essentials: (§1)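 Male Wistar rats were given a single intravenous dose. The vehicle was NMP 10%, PEG-300 15%, and 0.1M ammonium acetate buffer q.s. (pH 3). Plasma concentration–time profiles were used to derive AUC0-t, Vss, clearance (mL/min/kg) and t1/2.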

A short description of data set [15]: Volume of distribution at steady state in Wistar rat at 3 mg/kg, iv after 0.25 to 24 hrs by LC/MS/MS method. In kind it is ADME, organism-based. The settings on record: in vivo, read-out: Vdss. The procedure, abridged: as §1
The nature of data set [16]: Clearance in Wistar rat at 3 mg/kg, iv after 0.25 to 24 hrs by LC/MS/MS method. In kind it is ADME, organism-based. The settings on record: in vivo. The procedure, abridged: as §1
Data set [17] is described as follows: Half life in Wistar rat at 3 mg/kg, iv after 0.25 to 24 hrs by LC/MS/MS method. In kind it is ADME, organism-based. The settings on record: in vivo. The essentials: as §1
The nature of data set [18]: AUC (0 to t) in Wistar rat at 1 mg/kg, iv after 0.25 to 24 hrs by LC/MS/MS method. In kind it is ADME, organism-based. Further details: dose 1 mg/kg, time 0.25-24 hr, route intravenous. The settings on record: in vivo. The procedure, abridged:
as §1

Data set [19] is described as follows: Volume of distribution at steady state in Wistar rat at 1 mg/kg, iv after 0.25 to 24 hrs by LC/MS/MS method. In kind it is ADME, organism-based. The settings on record: in vivo, read-out: Vdss. The procedure, abridged:
as §1

Data set [20] can be described thus: Clearance in Wistar rat at 1 mg/kg, iv after 0.25 to 24 hrs by LC/MS/MS method. The settings on record: in vivo. The format is ADME, organism-based. The essentials:
as §1

Data set [21] can be described thus: Half life in Wistar rat at 1 mg/kg, iv after 0.25 to 24 hrs by LC/MS/MS method. In kind it is ADME, organism-based. The settings on record: in vivo. The procedure, abridged:
as §1

In data set [22] the test system is Rattus norvegicus. The data set can be described thus: Plasma concentration in Wistar rat at 1 mg/kg, iv after 1 hr by LC/MS/MS method. The format is ADME, organism-based. The settings on record: in vivo, BLD = below limit of detection. The procedure, abridged: as §1
For data set [23], the system named is Rattus norvegicus. The data set can be described thus: Clearance in Wistar rat at 1 mg/kg, iv after 1 hr by LC/MS/MS method. The format is ADME, organism-based. The settings on record: in vivo, BLD = below limit of detection. The essentials:
as §1

One may read the Ki as a dissociation constant, usually derived from enzyme kinetics or from competition with a known ligand. A word on the half-life: it is how long it takes for the measured level to halve. Read a high half-life as slow loss. Usually AUC(0-t) stands for exposure summed from dosing to a finite time, without extrapolation to infinity. Broadly, the clearance is the rate of elimination divided by the concentration. With `C[C@H](O)[C@@H](CCc1ccc(C(F)(F)F)cc1)n1cnc2c(N)ncnc21`, in data set [1], the Ki was 5.2 nM. For the same compound, the Drug metabolism in data set [2] was 0.04 nmol/min/mg; in data set [4], under 0.04 nmol/min/mg; in [5], under 0.04 nmol/min/mg. Also, the half-life in data set [3] is over 30 min; in data set [6], over 30 min; in data set [7], over 30 min; in [17], 133 min. Further, the remaining at 0.5 h amounted to 85% in data set [8]; 93% in data set [9]; 99% in data set [10]; 94% in data set [11]; 93% in data set [12]; 95% in data set [13]. This compound gave an area under the curve AUC(0-t) in data set [14] of 2.21 µM·h. For the same compound, the Vd in data set [15] came to 7.01 L/kg. The clearance in data set [16] was 59 mL/min/kg.
For the compound `C[C@H](O)[C@@H](CCc1cccc(C(F)(F)F)c1)n1cnc(C(N)=O)c1`, in data set [1], the Ki came out at 5.9 nM. For the same compound, the Drug metabolism in [2] is given as 0.04 nmol/min/mg; in data set [4], 0.04 nmol/min/mg; in [5], 0.06 nmol/min/mg. In addition, the half-life is over 30 min in [3], over 30 min in [6], over 30 min in [7] and 56.4 min in data set [21]. The remaining at 0.5 h in [8] is 89%; in data set [9], 87%; in data set [10], 79%; in data set [11], 93%; in [12] it was 92%; in [13], 94%. Moreover, the AUC(0-t) in data set [18] worked out at 1.42 µM·h. Besides, the Vd in [19] stood at 2 L/kg. The same compound yielded a clearance in data set [20] of 33.3 mL/min/kg.
For the compound `C[C@H](O)[C@@H](CCc1cccc(C(F)(F)F)c1)n1cnc2c(N)ncnc21`, in data set [1], the inhibition constant Ki turned out to be 1.1 nM. Besides, the results for the Drug metabolism in data set [2], in data set [4] and in [5] were 0.08 nmol/min/mg, 0.04 nmol/min/mg and 0.06 nmol/min/mg, respectively. Moreover, the half-life in [3] is over 30 min; in data set [6], over 30 min; in data set [7] it was over 30 min; in data set [17], under 30 min. Further, the remaining at 0.5 h is 74% in data set [8]; 86% in [9]; 80% in [10]; 89% in data set [11]; 91% in data set [12]; 95% in [13]. In addition, the exposure AUC(0-t) in data set [14] was 1.61 µM·h. Moreover, in [15], the Vd amounted to 1.88 L/kg. For the same compound, the clearance in data set [16] was 85 mL/min/kg.
`CCCCCC[C@H]([C@H](C)O)n1cnc2c(N)ncnc21` [(+)-EHNA]: the inhibitory constant (Ki) in [1] amounted to 2.2 nM. Besides, the AUC(0-t) in data set [18] was determined as 0.35 µM·h. Also, the Cp entry in data set [22] is listed as “Bld”. The CL result in data set [23] is “Bld”.
Regarding `CNC(=O)c1cccc(CC[C@H]([C@H](C)O)n2cnc3c(N)ncnc32)c1`, the Ki in [1] is 2.7 nM. Further, the Drug metabolism in data set [2], in [4] and in data set [5] was under 0.04 nmol/min/mg throughout. Further, the half-life in data set [3], in data set [6] and in data set [7] was over 30 min each time. The remaining at 0.5 h is 100% in data set [8]; 91% in [9]; 90% in data set [10]; 96% in data set [11]; 100% in data set [12]; 92% in [13].
For `COC(=O)c1cccc(CC[C@H]([C@H](C)O)n2cnc3c(N)ncnc32)c1`, in data set [1], the inhibition constant Ki was found to be 2.2 nM. For the same compound, the Drug metabolism is 0.04 nmol/min/mg in data set [2], under 0.04 nmol/min/mg in data set [4] and 0.1 nmol/min/mg in data set [5]. Further, the half-life in [3], in data set [6] and in data set [7] was over 30 min in each case. Moreover, the remaining at 0.5 h was 88% in data set [8]; 96% in [9]; 68% in data set [10]; 100% in [11]; 99% in data set [12]; 65% in data set [13].

The record behind these values is ChEMBL document CHEMBL4177582, “Modifications of flexible nonyl chain and nucleobase head group of (+)-erythro-9-(2's-hydroxy-3's-nonyl)adenine [(+)-EHNA] as adenosine deaminase inhibitors” (Bioorg Med Chem, 2017).
